Results taken from PMC3215888 (Cancer Chemotherapy and Pharmacology, 2011).
pIC50: −log10 of the molar value. Read-outs that look alike come from different tables or passages of the source.

Experiments:
[1] = system: solid tumor xenograft models; experiment: Objective responses across the solid tumor xenograft panel; type: in vivo, mice; conditions: MTD 20.8 mg/kg
In short: (§1)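 Female CB17 scid mice bearing subcutaneous tumors, 10 per group. Dosed by oral gavage twice daily, 5 days weekly for 6 weeks, at 20.8, 10.4, 5.2 or 2.6 mg/kg, in 10% 2-hydroxypropyl-β-cyclodextrin/1% sodium bicarbonate. Event = quadrupled tumor volume; EFS by Kaplan–Meier, exact log-rank test. Per-mouse scores PD/SD/PR (≥50% regression)/CR (<0.10 cm3)/MCR; group median reported. PR, CR and MCR count as objective responses.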

NB-1771 tumor xenograft = experiment: Pharmacodynamics: mitotic index; type: in vivo, mice; conditions: single 20.8 mg/kg
In short: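 Single oral 20.8 mg/kg dose to mice bearing NB-1771 tumors. Tumors taken at 0, 2, 6, 8, 12 and 24 h (3 mice per time), formalin-fixed, paraffin-embedded. 5 μm sections immunofluorescently stained for MPM2 (1:100) and phospho-Ser10 histone H3 (1:25), 60 min at room temperature, DAPI counterstain. Five 40× images per slide; mitotic index = % cells positive for either marker; mean ± SD.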

[2] = system: A-673 Ewing sarcoma cell line; experiment: DIMSCAN in vitro testing, 96 h; type: cell-based; conditions: for pIC50: Homo sapiens, A673, 96 h
In short: (§2)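 Neuroblastoma and Ewing sarcoma lines, STR-verified and maintained as in the originators' reports. Exposed for 96 h to test compound (DMSO stock diluted in medium) at 1 nM–10 μM. Viable cells quantified by fluorescein diacetate fluorescence with DIMSCAN digital image microscopy. Absolute IC50 = concentration giving 50% growth inhibition vs controls. Relative IC50 = concentration giving 50% of the maximum inhibitory effect.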

[3] = system: CHLA-140 neuroblastoma cell line; experiment: DIMSCAN in vitro testing, 96 h; type: cell-based; conditions: for pIC50: Neuroblastoma cell, 96 h
In short: as §2

[4] = system: CHLA-32 Ewing sarcoma cell line; experiment: DIMSCAN in vitro testing, 96 h; type: cell-based; conditions: for pIC50: 96 h
In short: as §2

Aurora kinase A = conditions: cited from earlier work
[5] = system: SMS-KAN neuroblastoma cell line; experiment: DIMSCAN in vitro testing, 96 h; type: cell-based
[6] = system: Rh65 ALV Rhabdomyosarcoma xenograft; type: in vivo, mice
In short: as §1

[7] = system: CHLA-258 Ewing sarcoma cell line; experiment: DIMSCAN in vitro testing, 96 h; type: cell-based; conditions: for pIC50: 96 h
In short: as §2

[8] = system: TC-71 Ewing sarcoma cell line; experiment: DIMSCAN in vitro testing, 96 h; type: cell-based; conditions: for pIC50: TC-71, 96 h
In short: as §2

[9] = system: CHLA-136 neuroblastoma cell line; experiment: DIMSCAN in vitro testing, 96 h; type: cell-based; conditions: for pIC50: Neuroblastoma cell, 96 h
In short: as §2

[10] = system: LA–N-6 neuroblastoma cell line; experiment: DIMSCAN in vitro testing, 96 h; type: cell-based; conditions: for pIC50: Neuroblastoma cell, 96 h
In short: as §2

Toxicity [11] = type: in vivo, mice; conditions: leukemia models at the MTD
In short: (§3)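 Deaths counted in control and treated arms of the xenograft efficacy studies (10 mice per solid tumor group, 8 per ALL group). A group would be excluded from analysis if mortality exceeded 25%.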

[12] = system: CHLA-56 Ewing sarcoma cell line; experiment: DIMSCAN in vitro testing, 96 h; type: cell-based
In short: as §2

[13] = system: solid tumor and ALL xenograft models; experiment: EFS activity across all xenograft models at the MTD; type: in vivo, mice; conditions: MTD 20.8 mg/kg
[14] = system: NB-1771 Neuroblastoma xenograft; type: in vivo, mice
In short: as §1

[15] = system: SMS-SAN neuroblastoma cell line; experiment: DIMSCAN in vitro testing, 96 h; type: cell-based; conditions: for pIC50: Neuroblastoma cell, 96 h
In short: as §2

Toxicity [16] = type: in vivo, mice; conditions: solid tumor study at the MTD
In short: as §3

For `COc1cc(Nc2ncc3c(n2)-c2ccc(Cl)cc2C(c2c(F)cccc2OC)=NC3)ccc1C(=O)O` [MLN8237], the “objective responses out of 9 models in the solid tumor panel” value [1] was 5, the “time of return of mitotic indices to baseline levels” value (NB-1771 tumor xenograft) was 24 h and the “time of peak of mitotic indices / pharmacodynamic activity” value (NB-1771 tumor xenograft; 20.8 mg/kg) was 12 h. The “increase of mitotic indices (MPM2, pHistH3) within 6 h” value (NB-1771 tumor xenograft; 6 h) was “approximately twofold”, the “increase of mitotic indices (MPM2, pHistH3) at peak” value (NB-1771 tumor xenograft; 12 h) was “three to fivefold” and the Ymin ([2]; A-673, minimum T/C) was 13.1%. The pIC50 ([2]; read-out: Absolute IC50) was 7.49, the pIC50 ([2]; read-out: Relative IC50) was 7.52 and the Ymin ([3]; CHLA-140, minimum T/C) was 29.4%. It also gave a pIC50 ([3]; read-out: Absolute IC50) of 7.59, a pIC50 ([3]; read-out: Relative IC50) of 7.85 and a pIC50 ([4]; read-out: Absolute IC50) of 6.87. The pIC50 ([4]; read-out: Relative IC50) was 7.04, the Ymin ([4]; CHLA-32, minimum T/C) was 13.1% and the “specificity for Aurora kinase A inhibition versus Aurora kinase B” value (Aurora kinase A) was 200 fold. The pIC50 ([5]; read-out: Absolute IC50) was 7.47, the pIC50 ([5]; read-out: Relative IC50) was 7.49 and the “EFS T/C” value ([6]; 2.6 mg/kg) was 2.1. For the same compound, the EFS activity ([6]; 2.6 mg/kg) was “Int”, the “Estimate of median time to event” value ([6]; 2.6 mg/kg) was 22.9 days and the Median group response ([6]; 2.6 mg/kg) was “PD2 (if the TGD value >1.5, the mouse was considered PD2)”. The Response activity ([6]; 2.6 mg/kg) was “Int”, the “Tumor volume T/C” value ([6]; 2.6 mg/kg) was 0.31 and the “Median RTV/hCD45 at end of study” value ([6]; 2.6 mg/kg) was over 4. For the same compound, the “EFS T/C” value ([6]; 5.2 mg/kg) was 3.7, the EFS activity ([6]; 5.2 mg/kg) was “Int” and the “Estimate of median time to event” value ([6]; 5.2 mg/kg) was 39.3 days. The Median group response ([6]; 5.2 mg/kg) was “PD2 (if the TGD value >1.5, the mouse was considered PD2)”, the Response activity ([6]; 5.2 mg/kg) was “Int” and the “Tumor volume T/C” value ([6]; 5.2 mg/kg) was 0.19. For the same compound, the “Median RTV/hCD45 at end of study” value ([6]; 5.2 mg/kg) was over 4, the “EFS T/C” value ([6]; 10.4 mg/kg) was over 3.9 and the EFS activity ([6]; 10.4 mg/kg) was “Int”. The Median group response ([6]; 10.4 mg/kg) was “PD2 (if the TGD value >1.5, the mouse was considered PD2)”, the Response activity ([6]; 10.4 mg/kg) was “Int” and the “Tumor volume T/C” value ([6]; 10.4 mg/kg) was 0.11. The “Median RTV/hCD45 at end of study” value ([6]; 10.4 mg/kg) was 3.2, the “EFS T/C” value ([6]; 20.8 mg/kg) was over 3.9 and the EFS activity ([6]; 20.8 mg/kg) was “High”. For the same compound, the Median group response ([6]; 20.8 mg/kg) was “MCR”, the Response activity ([6]; 20.8 mg/kg) was “High” and the “Tumor volume T/C” value ([6]; 20.8 mg/kg) was 0.01. For the same compound, the “Median RTV/hCD45 at end of study” value ([6]; 20.8 mg/kg) was 0.0, the pIC50 ([7]; read-out: Absolute IC50) was 6.88 and the pIC50 ([7]; read-out: Relative IC50) was 7.09. It also gave a Ymin ([7]; CHLA-258, minimum T/C) of 18.8%, a pIC50 ([8]; read-out: Absolute IC50) of 6.99 and a pIC50 ([8]; read-out: Relative IC50) of 7.00. For the same compound, the Ymin ([8]; TC-71, minimum T/C) was 10.0%, the Ymin ([9]; CHLA-136, minimum T/C) was 10.4% and the pIC50 ([9]; read-out: Absolute IC50) was 7.41. For the same compound, the pIC50 ([9]; read-out: Relative IC50) was 7.44, the Ymin ([10]; LA–N-6, minimum T/C) was 32.1% and the pIC50 ([10]; read-out: Absolute IC50) was 7.27. The pIC50 ([10]; read-out: Relative IC50) was 7.51, the “mice that died in the treated arm” value (Toxicity [11]) was 5 of 24 and the pIC50 ([12]; 96 h) was under 5.00. For the same compound, the Ymin ([12]; CHLA-56, minimum T/C) was 48.1%, the “evaluable lines meeting the criteria for high activity (EFS T/C)” value [13] was “Eight out of 11” and the “EFS T/C” value ([14]; 2.6 mg/kg) was 1.9. For the same compound, the EFS activity ([14]; 2.6 mg/kg) was “Low”, the “Estimate of median time to event” value ([14]; 2.6 mg/kg) was 38.2 days and the Median group response ([14]; 2.6 mg/kg) was “PD2 (if the TGD value >1.5, the mouse was considered PD2)”. The Response activity ([14]; 2.6 mg/kg) was “Int”, the “Tumor volume T/C” value ([14]; 2.6 mg/kg) was 0.38 and the “Median RTV/hCD45 at end of study” value ([14]; 2.6 mg/kg) was over 4. The “EFS T/C” value ([14]; 5.2 mg/kg) was over 2.1, the EFS activity ([14]; 5.2 mg/kg) was “Int” and the Median group response ([14]; 5.2 mg/kg) was “PD2 (if the TGD value >1.5, the mouse was considered PD2)”. The Response activity ([14]; 5.2 mg/kg) was “Int”, the “Tumor volume T/C” value ([14]; 5.2 mg/kg) was 0.38 and the “Median RTV/hCD45 at end of study” value ([14]; 5.2 mg/kg) was 2.2. The “EFS T/C” value ([14]; 10.4 mg/kg) was over 2.1, the EFS activity ([14]; 10.4 mg/kg) was “High” and the Median group response ([14]; 10.4 mg/kg) was “MCR”. The Response activity ([14]; 10.4 mg/kg) was “High”, the “Tumor volume T/C” value ([14]; 10.4 mg/kg) was 0.08 and the “Median RTV/hCD45 at end of study” value ([14]; 10.4 mg/kg) was 0.0. The “EFS T/C” value ([14]; 20.8 mg/kg) was over 2.1, the EFS activity ([14]; 20.8 mg/kg) was “High” and the Median group response ([14]; 20.8 mg/kg) was “MCR”. For the same compound, the Response activity ([14]; 20.8 mg/kg) was “High”, the “Tumor volume T/C” value ([14]; 20.8 mg/kg) was 0.02 and the “Median RTV/hCD45 at end of study” value ([14]; 20.8 mg/kg) was 0.0. It also gave a pIC50 ([15]; read-out: Absolute IC50) of 7.70, a pIC50 ([15]; read-out: Relative IC50) of 7.74 and a Ymin ([15]; SMS-SAN, minimum T/C) of 5.9%. The “mice that died in the MLN8237 treatment arms” value (Toxicity [16]) was 5 of 90 and the “mice that died in the MLN8237 treatment arms, percent” value (Toxicity [16]) was 5.6%.
